The nature of series [1]: Binding affinity to Schistosoma mansoni BRD3 BD 2 assessed as dissociation constant by ITC analysis. In general terms: ITC needs no label: the signal is the heat of the interaction.
The test system of series [2] is Schistosoma mansoni. Description: Antiparasitic activity against Schistosoma mansoni adult worms assessed as lethality at 20 uM incubated for 72 hrs. The series is classed as functional, organism-based.
The subject of series [3] is Schistosoma mansoni. Description: Antiparasitic activity against Schistosoma mansoni assessed as effect on schistosomula phenotype incubated for 72 hrs by high content imaging analysis. In kind it is functional, organism-based. The method, boiled down:
(§1)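 Schistosomula from mechanically transformed cercariae, 120/well, dosed from 10 mM DMSO stock at 20 and 10 μM final in duplicate (0.625% DMSO), ≥4 independent screens (Z′ >0.35). Auranofin 10 μM positive and DMSO negative controls. Phenotype and motility read by high content imaging after 72 h.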

The subject of series [4] is Schistosoma mansoni. Description: Antiparasitic activity against Schistosoma mansoni assessed as effect on schistosomula motility incubated for 72 hrs by high content imaging analysis. The series is classed as functional, organism-based. An outline of the steps:
as §1

For series [5], the system named is Schistosoma mansoni. Description: Binding affinity to Schistosoma mansoni BRD3 BD 1 and 2 assessed as thermal stability at 50 uM by DSF analysis. The method, boiled down: (§2)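 Differential scanning fluorimetry on recombinant SmBRD3(1,2) tandem construct or SmBRD3(2) single domain, compounds at 50 μM; ΔTm as mean of n = 3 with SD.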
Background: DSF heats the sample and reads unfolding from a dye or from intrinsic fluorescence.

The test system of series [6] is Schistosoma mansoni. Description: Binding affinity to Schistosoma mansoni BRD3 BD 2 assessed as thermal stability at 50 uM by DSF analysis. The method, boiled down:
as §2

In series [7] the test system is Schistosoma mansoni. Description: Binding affinity to Schistosoma mansoni BRD3 BD 1 assessed as thermal stability at 50 uM by DSF analysis.
Series [8] in a line: Binding affinity to Schistosoma mansoni BRD3 BD 1 and 2 assessed as dissociation constant by ITC analysis.
For series [9], the system named is Schistosoma mansoni. Description: Binding affinity to Schistosoma mansoni BRD3 BD 2 by ITC analysis.
Series [10] has as its system Schistosoma mansoni. Description: Antiparasitic activity against Schistosoma mansoni assessed as inhibition of miracidia to sporocyst transformation at 0.5 to 25 uM incubated for 48 hrs by enumeration method. In kind it is functional, organism-based. As to conditions: dose 0.5-25 µM. An outline of the steps:
(§3)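 Miracidia hatched from eggs, washed in Chernin's balanced salt solution, 15–25 per well. Exposed to 0.5, 2.0, 5.0, 10 and 25 μM final in 1% DMSO, 48 h at 26 °C in the dark. Dead, partially and fully transformed parasites counted as % of population. Three independent experiments, two technical replicates each; CBSS/1% DMSO negative control.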

The subject of series [11] is Schistosoma mansoni. Description: Antiparasitic activity against Schistosoma mansoni assessed as inhibition of miracidia to sporocyst transformation incubated for 48 hrs by enumeration method. The series is classed as functional, organism-based. As to conditions: dose 0.5-25 µM. The method, boiled down: as §3
Series [12] is described as follows: Prodrug conversion in Schistosoma mansoni adult worms assessed as ester hydrolysis in media at 20 uM incubated for 24 hrs followed by compound washout thrice and subsequent addition of fresh medium without compound by LC-MS analysis. In kind it is ADME.
The nature of series [13]: Drug uptake in Schistosoma mansoni adult worms at 20 uM incubated for 24 hrs followed by compound washout thrice and subsequent addition of fresh medium without compound by LC-MS analysis. The series is classed as ADME. The method, boiled down: (§4)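 Adult worms exposed to 20 μM compound for 24 h, medium exchanged three times, worms then lysed; parent and acid levels in lysate quantified by LCMS.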

Series [14] is described as follows: Prodrug conversion in Schistosoma mansoni adult worms assessed as 4-{(2S,4R)-1-acetyl-2-methyl-4-[(quinolin-6-yl)amino]-1,2,3,4-tetrahydroquinolin-6-yl}benzoic acid metabolite formation at 20 uM incubated for 24 hrs followed by compound washout thrice and subsequent addition of fresh medium without compound by LC-MS analysis. The series is classed as ADME. The method, boiled down: as §4

Series [15] deals with Schistosoma mansoni. Description: Antiparasitic activity against Schistosoma mansoni assessed as effect on schistosomula phenotype at 10 to 20 uM incubated for 72 hrs by high content imaging analysis. The series is classed as functional, organism-based. As to conditions: dose 10-20 µM. The method, boiled down: as §1
Series [16] deals with Schistosoma mansoni. Description: Antiparasitic activity against Schistosoma mansoni assessed as effect on schistosomula motility at 10 to 20 uM incubated for 72 hrs by high content imaging analysis. As to conditions: dose 10-20 µM. The series is classed as functional, organism-based. An outline of the steps: as §1
The nature of series [17]: Prodrug conversion in Schistosoma mansoni adult worms assessed as 3-(3,5-dimethylisoxazol-4-yl)-5-(hydroxy(phenyl)methyl)phenol metabolite formation at 20 uM incubated for 24 hrs followed by compound washout thrice and subsequent addition of fresh medium without compound by LC-MS analysis. The series is classed as ADME.
Series [18] has as its system Schistosoma mansoni. Description: Antiparasitic activity against Schistosoma mansoni adult worms assessed as reduction in worm pairing at 20 uM incubated for 72 hrs by imaging analysis. The series is classed as functional, organism-based. The method, boiled down: (§5)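 Adult worm pairs perfused from TO mice infected percutaneously 7 weeks earlier with 180 cercariae; 1 pair/well in duplicate, dosed at 20 μM in 0.2% DMSO for 72 h. Motility scored by digital image processing (WormassayGP2); in vitro laid eggs counted and pairing noted. DMSO negative and praziquantel positive controls; n = 2 independent screens, 2 technical replicates each.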

Series [19] deals with Schistosoma mansoni. Description: Antiparasitic activity against Schistosoma mansoni adult worms assessed as reduction in oviposition at 20 uM incubated for 72 hrs by imaging analysis. The series is classed as functional, organism-based. The method, boiled down:
as §5

The subject of series [20] is Schistosoma mansoni. Description: Antiparasitic activity against Schistosoma mansoni adult worms assessed as effect on worm motility at 20 uM incubated for 72 hrs by imaging analysis. In kind it is functional, organism-based. The method, boiled down: as §5

The source made the active and inactive calls. No cut-off for these calls is given here.

As a reminder, the Kd is the free concentration of one partner at which half of the binding sites on the other are occupied at equilibrium, for simple one-to-one binding. In the case of `CCOC(=O)c1ccc(-c2ccc3c(c2)[C@H](Nc2ccc4ncsc4c2)C[C@H](C)N3C(C)=O)cc1`, in series [1], the dissociation constant (Kd) worked out at 1180 nM. For the same molecule, the outcome in series [2] was inactive.

The pKd is the negative decadic logarithm of the Kd, by convention in mol/L. The EC50 is the concentration needed to bring the measured effect to its halfway point. With `CC(=O)N1c2ccc(-c3ccc(C(=O)O)cc3)cc2[C@H](Nc2ccc3ccoc3c2)C[C@@H]1C`, in series [1], the negative-log Kd (pKd) turned out to be 5.9. Besides, the concentration giving a half-maximal response (EC50) came to 2430 nM in series [3] and 3920 nM in [4]. Also, the result in [2] was inactive.

`Cc1sc2c(c1C)C(c1ccc(Cl)cc1)=N[C@@H](CC(=O)OC(C)(C)C)c1nnc(C)n1-2`: the result in series [5] and in [7] was Active. Further, the result in series [6], in series [9] and in [2] was inactive. Besides, the Kd in series [8] amounted to 445 nM. Also, the negative logarithm of the Kd (pKd) in [8] came to 6.4. In addition, the inhibition entry in [10] is “Active”.

On to `Cc1noc(C)c1-c1cc(O)cc(C(O)c2cccnc2)c1` (centres undefined), for which the result in [9] and in series [2] was inactive.

Regarding `CC(=O)N1c2ccc(-c3ccc(C(=O)O)cc3)cc2[C@H](Nc2ccc3ccsc3c2)C[C@@H]1C`, the negative logarithm of the Kd (pKd) in series [1] is given as 6.2. Moreover, the outcome in series [2] was inactive.

Consider `O=C(C1CCCCC1)N1CC(=O)N2CCc3ccccc3C2C1` (centres undefined), for which the result in series [2] was inactive.

Turning to `CCOC(=O)c1ccc(-c2ccc3c(c2)[C@H](Nc2ccc4ncccc4c2)C[C@H](C)N3C(C)=O)cc1`, the Kd in series [1] was 364 nM. Besides, in series [2], the result was inactive. The inhibition entry in series [11] is “Dose-Dependent Effect”. In addition, the Drug metabolism entry in series [12] and in [14] was “Metabolite_Detected” throughout. Also, in [13], the Drug uptake entry is “Active”.

For `Cc1noc(C)c1-c1cc(O)cc(C(O)c2ccccc2)c1` (centres undefined), the outcome in series [5] and in [7] was Active. In addition, the result in series [6], in series [9] and in series [2] was inactive.

With `CC(=O)Oc1cc(-c2c(C)noc2C)cc(C(O)c2ccccc2)c1` (centres undefined), the result in series [9] and in series [2] was inactive. The outcome in series [15] and in series [16] was Active. In series [10], the inhibition result is “inactive”. The Drug metabolism entry in [17] is “Metabolite_Detected”.

In the case of `CCOC(=O)c1ccc(-c2ccc3c(c2)[C@H](Nc2ccc4[nH]ccc4c2)C[C@H](C)N3C(C)=O)cc1`, the Kd in series [1] is 651 nM. Besides, the outcome in [2] was inactive.

For the molecule `CC(=O)N1c2ccc(-c3ccc(C(=O)O)cc3)cc2[C@H](Nc2ccc3[nH]ccc3c2)C[C@@H]1C`, the pKd in series [1] turned out to be 6.2. The concentration giving a half-maximal response (EC50) in series [3] came out at 2970 nM; in series [4], 1810 nM. Moreover, the outcome in [2] was inactive.

Take `CC(=O)N1c2ccc(-c3ccc(C(=O)O)cc3)cc2[C@H](Nc2ccc3sccc3c2)C[C@@H]1C`: in series [1], the negative logarithm of the Kd (pKd) is 6.3. Moreover, the result in series [2] was inactive.

Turning to `CCOC(=O)c1ccc(-c2ccc3c(c2)[C@H](Nc2ccc4ccoc4c2)C[C@H](C)N3C(C)=O)cc1`, the equilibrium dissociation constant (Kd) in series [1] amounted to 1180 nM. Also, the result in series [2] was inactive.

For `CC(=O)N1c2ccc(-c3ccc(C(=O)O)cc3)cc2[C@@H](Nc2ccc3ccsc3c2)C[C@H]1C`, the result in [9], in [15], in series [16] and in series [2] was inactive.

With `CC(=O)N1c2ccc(-c3ccc(C(=O)O)cc3)cc2[C@H](Nc2ccc3ncsc3c2)C[C@@H]1C`, in [1], the negative logarithm of the Kd (pKd) amounted to 5.9. Moreover, the figures for the EC50 in series [3] and in series [4] were 2140 nM and 2850 nM, respectively. The outcome in series [2] was inactive.

Consider `COc1cc2c3c(cnc2cc1-c1c(C)noc1C)NC(=O)C3[C@H](C)c1ccccn1` (some centres undefined), for which the negative logarithm of the Kd (pKd) in series [1] is listed as 5.2.

Turning to `Cc1noc(C)c1-c1cc(O)cc(C(O)c2ccc(F)cc2)c1` (centres undefined), the result in series [9] and in series [2] was inactive. Besides, the inhibition result in [10] was “inactive”.

Regarding `CCOC(=O)c1ccc(-c2ccc3c(c2)[C@H](Nc2ccc4ccsc4c2)C[C@H](C)N3C(C)=O)cc1`, the outcome in [18], in [19] and in [20] was Active. In series [2], the result was inactive. Moreover, in [11], the inhibition result was “Dose-Dependent Effect”.

On to `CC(=O)N1c2ccc(-c3ccc(C(=O)O)cc3)cc2[C@H](Nc2ccc3ncccc3c2)C[C@@H]1C`, for which, in series [1], the negative-log Kd (pKd) is recorded as 6.4. For the same molecule, the EC50 is 1110 nM in series [3] and 3300 nM in [4]. In addition, in [2], the result was inactive.

In the case of `CC(=O)N1c2ccc(-c3ccc(C(=O)O)cc3)cc2[C@H](Nc2ccc(Cl)cc2)C[C@@H]1C`, the outcome in series [5] and in series [6] was Active. For the same molecule, in series [1], the pKd is on record as 5.7. Also, the outcome in series [2] was inactive.

`CCOC(=O)c1ccc(-c2ccc3c(c2)[C@H](Nc2ccc4sccc4c2)C[C@H](C)N3C(C)=O)cc1`: the outcome in series [2] was inactive.

For the molecule `CCOC(=O)c1ccc(-c2ccc3c(c2)[C@@H](Nc2ccc4ccsc4c2)C[C@@H](C)N3C(C)=O)cc1`, the outcome in [18], in series [15], in series [16] and in series [2] was inactive. Moreover, in series [10], the inhibition entry was “Active”.

`CC[C@@H]1C(=O)N(C)c2cnc(Nc3ccc(C(=O)NC4CCN(C)CC4)cc3OC)nc2N1C1CCCC1`: the result in series [5] and in series [6] was Active.

The values above are taken from ChEMBL document CHEMBL5344427, “Small Molecule Ligands of the BET-like Bromodomain, SmBRD3, Affect Schistosoma mansoni Survival, Oviposition, and Development” (J Med Chem, 2023).
